Article PMC10012268 (ACS Infectious Diseases, 2023)

Columns and labels:
[1] = Liver microsome stability, human; assay type: in vitro ADME
[2] = Hepatocyte stability, rat; assay type: in vitro ADME; settings: pooled rat hepatocytes
In short: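 Test compound (1 μM) in Krebs–Henseleit buffer was incubated with pooled rat hepatocytes (1 × 10^6 cells/mL) at 37 °C, 5% CO2, with samples from 0 to 90 min. Reactions were quenched with ice-cold acetonitrile and centrifuged, and supernatants were analysed by LC–MS/MS. Half-life and CLint were derived from parent remaining. Run in duplicate.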

[3] = Kinetic aqueous solubility; assay type: physicochemical; settings: kinetic in PBS
In short: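 Miniaturised shake flask: test compound (200 μM) in PBS pH 7.4 was shaken at 600 rpm, 25 °C for 2 h, filtered, and the filtrate half-diluted in acetonitrile. Run in duplicate.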

LogD at pH 7.4 = assay type: physicochemical; settings: 1-octanol/phosphate-buffered saline (1:1, v/v)
Pf Dd2 parental line = assay: 3H-hypoxanthine 72 h assay, Dd2 parental line; assay type: cell-based; settings: Plasmodium falciparum, DD2, read-out: Pf Dd2 EC50, Dd2 parental line, 3H-hypoxanthine 72 h; average of two experiments
K1 = assay: 3H-hypoxanthine 72 h assay, K1; assay type: cell-based; settings: Plasmodium falciparum, K1, read-out: Pf multidrug-resistant strain EC50 K1
NF54 = assay: 3H-hypoxanthine 72 h assay, NF54; assay type: cell-based; settings: Plasmodium falciparum, NF54, read-out: Pf multidrug-resistant strain EC50 NF54
RF12 = assay: 3H-hypoxanthine 72 h assay, RF12; assay type: cell-based; settings: Plasmodium falciparum, read-out: Pf multidrug-resistant strain EC50 RF12
7G8 = assay: 3H-hypoxanthine 72 h assay, 7G8; assay type: cell-based; settings: Plasmodium falciparum, 7G8, read-out: Pf multidrug-resistant strain EC50 7G8
[4] = test system: P. falciparum NF54 female gametes; assay: Dual gamete formation assay; assay type: cell-based; settings: Plasmodium falciparum, NF54, read-out: female gamete EC50
In short: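 Stage V NF54 gametocyte cultures with >0.2% exflagellation were diluted to 12.5 million cells/mL in gametocyte medium containing 10% human serum and no Albumax. They were dispensed warm (625,000 cells/well) onto the test compound. After ookinete medium was added, plates went to 4 °C for 4 min and then 28 °C for 5 min, followed by 24 h at 28 °C in the dark. Female gametes (Pfs25) were scored from one fluorescence image per well.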

P. berghei EEFs = assay: Exoerythrocytic stage assay; assay type: cell-based; settings: Plasmodium berghei, 48 h, read-out: Pb liver stage EEFs EC50 (SD)
HepG2 = HepG2 host cell viability in the liver stage panel; assay type: cell-based; settings: Homo sapiens, HepG2, 48 h, read-out: HepG2 EC50 (liver stage)
[5] = test system: drug-resistant P. falciparum strains; assay: Profiling against a selection of multidrug-resistant parasites; assay type: cell-based, Plasmodium falciparum
In short: (§1)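 Asexual blood-stage parasites in hypoxanthine-free RPMI 1640 with HEPES, NaHCO3, neomycin (100 μg/mL) and Albumax II (5 g/L). Infected blood (0.3% parasitemia, 2.5% hematocrit) was exposed to a 10-point serial dilution at 37 °C under 93% N2/4% CO2/3% O2. After 48 h, [3H]-hypoxanthine (0.5 μCi/well) was added for 24 h more. Scintillation cpm were normalised to untreated controls, and logit regression gave values as means of two experiments.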

[6] = test system: P. falciparum 3D7 parasites; assay: P. falciparum 3D7 asexual-stage parasite LDH viability assay; assay type: cell-based, Plasmodium falciparum; settings: 3D7 parasite EC50 compared to 17
[7] = Liver microsome stability, mouse; assay type: in vitro ADME; settings: pooled mouse liver microsomes
In short: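 Test compound (1 μM, phosphate buffer) was incubated with pooled mouse liver microsomes (0.5 mg/mL) at 37 °C, with and without an NADPH regeneration system, sampling at 0, 5, 20, 30, 45 and 60 min. Run in duplicate.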

[8] = test system: 41 resistant 3D7 P. falciparum populations (V259L cyt b Qo site mutation); assay: LDH growth assay against 41 resistant populations; assay type: cell-based; settings: Plasmodium falciparum, 3D7, read-out: EC50 against all three populations
In short: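 Three 3D7 clonal populations were selected by exposure to test compound starting at 2 × EC50, monitored by Giemsa smears and stepped up after recovery. Synchronised ring-stage parasites were then grown 72 h on predispensed compound in RPMI/AlbuMAX and frozen at −80 °C overnight. LDH activity was read with APAD/NBT absorbance at 650 nm.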

[9] = test system: Pf Dd2 strain with an I22L mutation in the Qi site cyt b; assay: 3H-hypoxanthine 72 h assay, Dd2 cyt b; assay type: cell-based, Plasmodium falciparum
In short: as §1

[10] = test system: Pf SB1-A6 strain with a CNV (∼2-fold) and a C276F mutation in DHODH; assay: SB1-A6 asexual-stage assay; assay type: cell-based; settings: Plasmodium falciparum, 72 h, read-out: SB1-A6 EC50
In short: (§2)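 Parasites were sorbitol-synchronised one cycle before setup. Ring stages at 0.5% parasitemia and 2% hematocrit were plated onto twofold compound dilutions and incubated at 37 °C for 72 h. Cells were fixed in 0.25% glutaraldehyde (RT, 30 min), stained with 2.5× SYBR Green (37 °C, 30 min) and counted by flow cytometry. EC50 is the average of three independent experiments.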

[11] = test system: Pf Dd2 expressing ScDHODH; assay: ScDHODH asexual-stage assay; assay type: cell-based; settings: Plasmodium falciparum, DD2, 72 h, read-out: Dd2 ScDHODH EC50
In short: as §2

[12] = test system: mitochondrial electron transport chain of P. falciparum 3D7 asexual parasites; assay: ETC biosensor / oxygen consumption rate; assay type: cell-based, Plasmodium falciparum
In short: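 Magnet-purified trophozoite-infected RBCs were saponin-released (0.05%, 37 °C, 3 min) and washed. Parasites were suspended in MAS buffer with 25 mM malate and 0.002% digitonin and seeded at 5 × 10^6 per Cell-Tak-coated well (800g, 10 min). Seahorse XFe96 OCR was read at baseline, after test compound (5 μM final), after TMPD (0.2 mM) with ascorbate (2 mM), then after NaN3 (10 mM). Each cycle was 20 s mix, 1 min wait, 2.5 min measure.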

In the case of CCOC(=O)c1cn(CC)c2cc(N3CCC(C)CC3)c(F)cc2c1=O [Compound 21, Ethyl 1-Ethyl-6-fluoro-7-(4-methyl-1-piperidyl)-4-oxo-quinoline-3-carboxylate], the “liver microsomes human CLint” value [1] is reported as 205.2 µL/min/mg, the hepatocyte CLint at 1 μM [2] is reported as greater than 92.4 µL/min/1e6 cells and the “aqueous solubility pH 7.4” value [3] is reported as 22.9 μM. It also gave a logD at 2 h (LogD at pH 7.4) of 3.2, an EC50 (Pf Dd2 parental line) of 55 nM and an EC50 (K1) of 48 nM. For the same compound, the EC50 (NF54) was 65 nM, the EC50 (RF12) was 20 nM and the EC50 (7G8) was 38 nM. The EC50 [4] was greater than 25000 nM, the EC50 (P. berghei EEFs) was 24 nM and the EC50 (HepG2) was greater than 50000 nM. The “potency against each drug-resistant strain compared to the Dd2 and NF54 wild-type parasites” value [5] was “equipotent”.

In the case of CCn1cc(-c2nc(C)no2)c(=O)c2cc(F)c(N3CCC(Cc4ccccc4)CC3)cc21 [Compound 41, 7-(4-Benzyl-1-piperidyl)-1-ethyl-6-fluoro-3-(3-methyl-1,2,4-oxadiazol-5-yl)quinolin-4-one], the “fold more potent than 17” value [6] is reported as 2 fold, the microsomal CLint at 1 μM [7] is reported as 44.1 µL/min/mg and the hepatocyte CLint at 1 μM [2] is reported as 24.7 µL/min/1e6 cells. The logD at 2 h (LogD at pH 7.4) was 4.2, the EC50 [8] was roughly 800 nM and the EC50 (Pf Dd2 parental line) was 4 nM. The “difference in sensitivity between the ELQ-300 resistant Dd2 strain and the Dd2 parental strain” value [9] was “no difference in sensitivity”, the EC50 [10] was 480 nM and the EC50 [11] was 860 nM. For the same compound, the EC50 (K1) was 5 nM, the EC50 (NF54) was 5 nM and the EC50 (RF12) was 2 nM. The EC50 (7G8) was 3 nM, the “OCR upon addition of TMPD” value ([12]; after compound (5 μM), TMPD (cytochrome c electron donor) added) was “rescued” and the “effect on malate-dependent oxygen consumption rate (OCR)” value ([12]; compounds at 5 μM, malate as the energy source) was “significantly reduce the OCR”. The “potency against each drug-resistant strain compared to the Dd2 and NF54 wild-type parasites” value [5] was “equipotent”.
